Measured values from ChEMBL document CHEMBL1148199, “Synthesis, conformational analysis, and cytotoxicity of new analogues of the natural cyclodepsipeptide jaspamide” (J Nat Prod, 2004).
≈ marks a conversion by molar mass, not a printed value. Calls of active or inactive are those of the source. The rule behind the calls is not given here.

How the values were obtained:
[1] = Antiproliferative activity against multidrug-resistant human NCI/ADR cells expressing p-glycoprotein after 48 hrs by SRB assay; assay type: functional, cell-based; settings: NCI/ADR-RES
How it was run: (§1)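 Human cell lines (T24 bladder carcinoma, MCF-7, NCI/ADR) kept in RPMI-1640 with 10% FBS and 50 μg/mL gentamycin at 37 °C, 5% CO2. Plated at ~15% confluency and left 24 h to attach. Treated in triplicate with varying concentrations for 48 h. Survival measured by sulforhodamine B binding as % of control cultures. IC50 is the concentration giving 50% inhibition of proliferation.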

[2] = tested on: A10; assay: Effect on cell morphology in rat A10 cells assessed microtubule depolymerization by immunofluorescence assay; assay type: functional, cell-based
How it was run: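 Near-confluent A-10 cells on glass coverslips treated with compounds at micromolar amounts for 24 h. Microtubules immunostained with monoclonal anti-β-tubulin followed by fluorescein-conjugated anti-mouse IgG and examined for changes in the microtubule network.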

[3] = tested on: MCF7; assay: Antiproliferative activity against human MCF7 cells after 48 hrs by SRB assay; settings: MCF7, 48 h
[4] = tested on: T-24; assay: Antiproliferative activity against human T24 cells after 48 hrs by SRB assay; assay type: functional, cell-based; settings: T-24, 48 h; how it was run: as §1
[5] = tested on: A10; assay: Effect on cell morphology in rat A10 cells assessed as microfilaments depolymerization by immunofluorescence assay; assay type: functional, cell-based
How it was run: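 A-10 rat smooth muscle cells grown to near-confluency on glass coverslips and exposed to compounds at micromolar amounts for 24 h. Jaspamide served as positive control. Microfilaments stained with monoclonal anti-β-actin, then fluorescein-conjugated anti-mouse IgG. Read-out: actin aggregation and cellular aberrations such as binucleated cells.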

[6] = tested on: A10; assay: Antiproliferative activity against rat A10 cells after 48 hrs by SRB assay; assay type: cell-based; settings: A10, 48 h
How it was run: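 A-10 rat aortic smooth muscle cells kept in α-MEM with 10% FBS and 50 μg/mL gentamycin at 37 °C, 5% CO2. Seeded at ~15% confluency, 24 h recovery, then triplicate 48 h exposure to a concentration series. SRB binding read against control cultures. IC50 is the concentration causing 50% inhibition of proliferation.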

[7] = tested on: A10; assay: Effect on cell morphology in rat A10 cells assessed as actin aggregation at 23 nM by immunofluorescence assay; assay type: functional, cell-based
How it was run: (§2)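 A-10 rat aortic smooth muscle cells were grown to near-confluency on glass coverslips and treated for 24 h. Microfilaments were stained with monoclonal anti-β-actin followed by fluorescein-conjugated anti-mouse IgG. Actin aggregation was scored by immunofluorescence microscopy. Microtubules were stained in parallel samples with anti-β-tubulin and the same secondary antibody.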

[8] = tested on: A10; assay: Effect on cell morphology in rat A10 cells assessed as actin aggregation at 0.85 nM by immunofluorescence assay; assay type: functional, cell-based; how it was run: as §2

SMILES | IC50 [1] [µg/mL] | Activity [2] | IC50 [3] [µg/mL] | IC50 [4] [µg/mL] | Activity [5] | IC50 [6] [µg/mL] | Activity [7] | Activity [8]
CC(C)[C@@H]1NC(=O)[C@@H](Cc2c[nH]c3ccccc23)NC(=O)[C@H](C)NC(=O)CCCCCNC1=O | 12.5 (≈ 26.6 µM) | inactive | 1.8 (≈ 3.83 µM) | 10.3 (≈ 21.9 µM) | inactive | 2 (≈ 4.26 µM) | – | –
CC(C)[C@@H]1NC(=O)[C@@H](Cc2c[nH]c3ccccc23)NC(=O)[C@H](C)NC(=O)CCCCCCCNC1=O | > 100 | inactive | > 100 | > 100 | inactive | > 100 | – | –
CC(C)[C@@H]1NC(=O)[C@@H](Cc2c[nH]c3ccccc23)NC(=O)[C@H](C)NC(=O)CCNC(=O)CCCCNC1=O | 24 (≈ 45.6 µM) | inactive | 3 (≈ 5.7 µM) | 19 (≈ 36.1 µM) | inactive | 4.3 (≈ 8.17 µM) | – | –
C/C1=C\[C@H](C)C[C@H](C)OC(=O)C[C@H](c2ccc(O)cc2)NC(=O)[C@@H](Cc2c(Br)[nH]c3ccccc23)N(C)C(=O)[C@H](C)NC(=O)[C@@H](C)C1 | – | – | – | – | – | – | Active | Active
